This is a sample that favours compounds with a hit; in the whole collection about 2.8% have one here.
Yeast life ext: compounds extending yeast replicative lifespan, primary screen, S. cerevisiae, OD615; S. cerevisiae growth with nicotinamide; deaD strain in restrictive glucose medium; inhibition of the nicotinamide effect, % at 10 µM; actives 0.68% (n = 130,000); AID 775, 2007;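 active = inhibition above a set limit, placed 3 SD over the median of all compounds, cut at about 26% in these data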
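Assay system: engineered S. cerevisiae DeaD replicative-lifespan strain, galactose-grown log-phase cells; medium: restrictive CSMM-D dextrose medium; also added: nicotinamide, 1.5 mM, co-present with compound; schedule: 48 h compound exposure at 30 °C, humidified; detection: absorbance at 615 nm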
HCT116 bCat-KO: primary screen for growth suppressors in beta-catenin knockout HCT116 cells (colon tumor, human). AID 818, 2007. HCT116 beta-catenin knockout viability, CellTiter-Glo, 60 h; stronger effect = lower value. actives 1.5% (n = 140,000). viability, % at 10 µM;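 active = viability at or under a set limit, the compound median less 4 SD, cut at about 6% in these data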
HCT116 PTEN-null: growth suppression of PTEN-null HCT116, primary screen, cell-based, CellTiter-Glo. HCT116 PTEN-null viability, 60 h; stronger effect = lower value. viability, % at 10 µM. actives 1.2% (n = 140,000);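 active = viability at or below a set limit, 4 SD under the median of all tested compounds, cut at about 3.7% in these data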;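 note: PTEN knockout HCT116 line with beta catenin targeted HCT116 as companion control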
sdo1 growth: growth rescue of sdo1-depleted yeast, primary screen, S. cerevisiae, bone marrow failure model; AID 817, 2007; z-score at 10 µM; S. cerevisiae sdo1-depleted JHY4D growth rescue, OD600 30 h; stronger effect = higher value; pdr5 snq2 efflux-pump mutant strain; actives 0.21% (n = 140,000);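 active = z-score above 3 at both the 24 hr and the 30 hr optical density reads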
BB579 growth dn: growth inhibitors of yeast BB579 in restrictive medium, primary screen, yeast lifespan-shortening project, S. cerevisiae; inhibition, % at 10 µM; OD615, 48 h; actives 0.51% (n = 140,000);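 active = inhibition above a set limit, 3 SD over the mean compound inhibition, cut at about 44% in these data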
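Test system: S. cerevisiae DeaD strain BB579 yeast; Medium: restrictive CSMM-D medium; Compound: one dose, 10 µM compound with 0.25% DMSO; Incubation: 4 h cell preincubation, 48 h compound exposure, 30 °C humidified; Signal: OD at 615 nm; Benchmarks: amphotericin B at 10 µg/mL as positive control.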
SDO1 rescue DR: SDO1-depleted yeast growth rescue, concentration-response, diseases of bone marrow failure, JHY4D, OD600; shares compounds with sdo1 growth; S. cerevisiae JHY4D (SDO1-depleted) growth rescue, 30 h; stronger effect = higher value; efflux-deficient strain, SNQ2 and PDR5 mutated; OD recovery (concentration not given with the values); actives 44% (n = 440); AID 949, 2007;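 active = yeast growth recovered at 30 hours, either rising with dose fitted slope above 0.001 or with average optical density gain above 0.07, some results past the limit were not filed as active; inactive = growth falling with dose or no effect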
Each line names hits and unclear results; the compound was inactive in the other large screens (follow-up assays come after a bar, where shown).

CC(=O)c1ccc(NC(=O)c2ccc(COc3ccccc3[N+](=O)[O-])o2)cc1	none | SDO1 rescue DR 0.097
O=C(O)CCCn1nc(C(F)(F)F)c2c1CCCCC2	sdo1 growth 3.4 | SDO1 rescue DR 0.061
Cc1cccnc1NC(=O)C12CCC(C)(C(=O)O1)C2(C)C (stereo not drawn)	none
CCOc1ccc(-c2nc(CSCC(=O)NCCN3CCOCC3)c(C)o2)cc1	none | SDO1 rescue DR inactive
Cc1ccccc1C1(CCN2CCCCC2)CCOC(C)(C)C1 (stereo not drawn)	none
COc1ccc(/C=N\NC(=O)COc2ccc(Cl)cc2Cl)c(C(=O)O)c1OC	none | SDO1 rescue DR inactive
COc1ccc(OCC(O)Cn2cnc(-c3ccc(Br)cc3)c2)cc1 (stereo not drawn)	none (no result: Yeast life ext)
N#Cc1c(C(F)(F)F)cc(-c2ccccc2)nc1SCC(=O)Nc1sc2c(c1C#N)CCC2	none | SDO1 rescue DR 0.0934
S=C1NCN(C2CCCCC2)CN1Cc1ccccc1	none
CCN=C1S/C(=C\c2cn(CC)c3ccccc23)C(=O)N1CC	sdo1 growth 7.89 | SDO1 rescue DR 0.0918
CC1CCN(c2cc(N3CCN(C(=O)c4ccc(F)c(F)c4)CC3)c([N+](=O)[O-])cc2F)CC1	none
CCOC(=O)C(O)(NC(=O)c1cccnc1)C(F)(F)F (stereo not drawn)	sdo1 growth 8.1 | SDO1 rescue DR 0.093
COc1ccc(N(C(=O)c2ccco2)C(C(=O)NC2CCCCC2)c2cccs2)cc1OC (stereo not drawn)	none (no result: Yeast life ext)
Nc1c(-c2ccccc2)nc(Cl)nc1-c1ccccc1	none
CCc1cccc2c(SCC(=O)NCC3CCCO3)nc(-c3ccc(F)cc3)nc12 (stereo not drawn)	none | SDO1 rescue DR inactive
c1cnc(N2CCSCC2)nc1	sdo1 growth 8.9 | SDO1 rescue DR inactive
Cc1ccc(C)c(OCCCC(=O)Nc2nccs2)c1	sdo1 growth 9.99 | SDO1 rescue DR 0.087
Cc1cc(C(=O)Nc2sc3c(c2C#N)CCC(C)C3)cs1 (stereo not drawn)	none | SDO1 rescue DR inactive
COc1cc(CNCc2ccccn2)ccc1OCc1cccc(Cl)c1	sdo1 growth 7.7 | SDO1 rescue DR 0.072
CCCCOc1ccc(C(=O)N/N=C/c2ccc(OCCN3CCCCC3)c(OC)c2)cc1	sdo1 growth 9 | SDO1 rescue DR 0.11
CNC(=O)c1cc2cc(OC)ccc2oc1=N	sdo1 growth 12.2 | SDO1 rescue DR 0.102
CCOC(=O)c1cccc(NC(=O)CSc2nnc(COc3ccccc3C)o2)c1	none | SDO1 rescue DR inactive
COCC(=O)Nc1sc2c(c1C(=O)OC)CCCC2	none
COc1cccc(C(=O)Nc2cccc(-c3nnc(-c4ccco4)o3)c2)c1	HCT116 bCat-KO 5.0, sdo1 growth 4.7 | SDO1 rescue DR inactive
Cc1nc(-c2ccc(Br)cc2)ccc1C(=O)O	none
CCCCSc1nnc(CSc2nc3nc(C)cc(C)n3n2)o1	none
Cc1ccc(N=Nc2c(O)n(CN3CCOCC3)c3ccccc23)cc1	none
Cc1cc(C)nc(SCC(=O)Nc2ncc(Cc3cccc(Cl)c3)s2)n1	none | SDO1 rescue DR 0.091
Cn1c(=O)c2c(ncn2CC(=O)N/N=C/C=C/c2ccccc2)n(C)c1=O	none
Nc1ccc(-n2nncc2-c2ccc(Cl)cc2)cc1	sdo1 growth 12.7 | SDO1 rescue DR inactive
O=S(=O)(O)c1nc2ccccc2n1CCOc1ccccc1	sdo1 growth 8.3 | SDO1 rescue DR inactive
C=CCc1cc(/C=N/NC(=O)CSc2nnc(CCCc3ccc(OC)cc3)o2)cc(OC)c1O	none | SDO1 rescue DR 0.087
Cc1ccccc1-c1n[nH]c(=S)n1/N=C/c1c(C)nn(-c2ccccc2)c1C	none
Cc1ccc(N(Cc2ccc(C(=O)NCCSc3ccccn3)cc2)S(C)(=O)=O)cc1C	sdo1 growth 7.2 | SDO1 rescue DR 0.1
N#Cc1ccc(N/N=C/c2cn(-c3ccccc3)nc2-c2ccccc2)c([N+](=O)[O-])c1	HCT116 bCat-KO 1.8, HCT116 PTEN-null 1.0 | SDO1 rescue DR inactive
O=C(CCCOc1ccccc1)N1CCN(c2ccccc2)CC1	sdo1 growth 8.8 | SDO1 rescue DR 0.099

Screens from PubChem.
